ChEMBL document CHEMBL1138440, “Phosphorous acid analogs of novel P2-P4 macrocycles as inhibitors of HCV-NS3 protease” (Bioorg Med Chem Lett, 2009)
pEC50, pKi: −log10 of the molar value.

Key:
Hepatitis C virus [1] = assay: Inhibition of HCV genotype 1b NS3/4A protease; parameters: species or system Hepatitis C virus subtype 1b
How it was run: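 Full-length HCV NS3/4A protease; inhibition reported as Ki. Mean of at least three independent experiments.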

Hepatitis C virus [2] = assay: Antiviral activity against HCV infected in human HuH7 cells by subgenomic replication assay in presence of 50% normal human serum; format: functional, organism-based, Hepacivirus hominis, Huh-7
How it was run: (§1)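 HCV replicon replication assay in Huh-7 cells; EC50 is the concentration giving 50% inhibition of replication. Run with 10% fetal calf serum (low serum) or 50% normal human serum (to gauge protein binding). Mean of at least three independent experiments.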

Hepatitis C virus [3] = assay: Antiviral activity against HCV infected in human HuH7 cells by subgenomic replication assay in presence of 10% fetal calf serum; format: functional, organism-based, Hepacivirus hominis; settings: Huh-7; how it was run: as §1

Structure (SMILES)	pEC50 (Hepatitis C virus [3])	pKi (Hepatitis C virus [1])	pEC50 (Hepatitis C virus [2]; Hepatitis C virus, Huh-7)	pEC50 (Hepatitis C virus [2]; huh-7)
C=CC1CC1(NC(=O)[C@@H]1C[C@@H]2CN1C(=O)[C@H](C(C)(C)C)NC(=O)OCC(C)(C)CCCCc1cccc3c1CN(C3)C(=O)O2)P(=O)(OCC)OCC (single isomer, unassigned)	4.70		4.82	
C=C[C@H]1C[C@]1(NC(=O)[C@@H]1C[C@@H]2CN1C(=O)[C@H](C(C)(C)C)NC(=O)OCC(C)(C)CCCCc1cccc3c1CN(C3)C(=O)O2)C(=O)O		5.55		
C=CC1CC1(NC(=O)[C@@H]1C[C@@H]2CN1C(=O)[C@H](C(C)(C)C)NC(=O)OCC(C)(C)CCCCc1cccc3c1CN(C3)C(=O)O2)P(=O)(OCC)OCC (stereo in doubt)		5.54		4.70
C=CC1CC1(NC(=O)[C@@H]1C[C@@H]2CN1C(=O)[C@H](C(C)(C)C)NC(=O)OCC(C)(C)CCCCc1cccc3c1CN(C3)C(=O)O2)P(=O)(O)O (mixture of isomers)		7.80		

Continued, in another order:

pEC50 (Hepatitis C virus [3])	Structure (SMILES)	pKi (Hepatitis C virus [1])	pEC50 (Hepatitis C virus [2]; Hepatitis C virus, Huh-7)	pEC50 (Hepatitis C virus [2]; huh-7)
6.18	C=CC1CC1(NC(=O)[C@@H]1C[C@@H]2CN1C(=O)[C@H](C(C)(C)C)NC(=O)OCC(C)(C)CCCCc1cccc3c1CN(C3)C(=O)O2)P(=O)(O)OCC (mixture of isomers)	7.15	5.62	
6.30	C=CC1CC1(NC(=O)[C@@H]1C[C@@H]2CN1C(=O)[C@H](C(C)(C)C)NC(=O)OCC(C)(C)CCCCc1cccc3c1CN(C3)C(=O)O2)P(C)(=O)O (mixture of isomers)	8.70	6.60	
